Holding throughout (format): functional, cell-based
The subject of one assay is MCF7. As to the kind of experiment: Cytotoxicity against human MCF7 cells after 48 hrs by MTT assay. The settings on record: MCF7, 48 h. The method, boiled down:
(§1)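 Human tumour cells were seeded in 96-well plates at an initial density of 1 × 10^5 cells/mL. Adherent lines were allowed to attach for 12 h before dosing, and HL-60 suspension cells were seeded just before dosing. Cells were exposed to […], 0.32, 1.6, 8 and 40 μM for 48 h, in triplicate, with cisplatin and paclitaxel as positive controls. Viability was read by MTT and growth curves were plotted.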
In general terms: Formazan colour is commonly taken as a measure of viable cells.

The next assay deals with SW480. As to the kind of experiment: Cytotoxicity against human SW480 cells after 48 hrs by MTT assay. Particulars: SW480, 48 h. The method, boiled down:
as §1

The test system of the next assay is SMMC-7721. The assay is described as follows: Cytotoxicity against human SMMC7721 cells after 48 hrs by MTT assay. The settings on record: SMMC-7721, 48 h. In a few lines: as §1
Another assay relates to A549. As to the kind of experiment: Cytotoxicity against human A549 cells after 48 hrs by MTT assay. The settings on record: A549, 48 h. In a few lines: as §1
The next assay concerns HL-60. The assay is described as follows: Cytotoxicity against human HL60 cells after 48 hrs by MTT assay. Particulars: HL-60, 48 h. In a few lines: as §1

Usually IC50 stands for the concentration that gives 50% inhibition.

Turning to `O=C1C[C@@H]2OCC=C3C[N+]4([O-])CC[C@]56c7ccccc7N1[C@H]5[C@H]2[C@H]3C[C@@H]64` (stereo not given in full), the IC50 in the assay with MCF7, in the assay with SW480, with SMMC-7721, in the assay on A549 and in the assay with HL-60 was over 40 µM throughout.
Consider `COc1ccc2c(c1)[C@@]13CCN4CC5=CCO[C@H]6CC(=O)N2[C@H]1[C@H]6[C@H]5C[C@H]43`, for which the half-maximal inhibitory concentration (IC50) in the assay with MCF7, with SW480, with SMMC-7721, with A549 and with HL-60 was over 40 µM throughout.
`COC1=C2CN(C)CC[C@]34C(=O)C[C@@H]2[C@H]2[C@H](CC(=O)N(c5ccccc53)[C@@H]24)OC1`: the 50% inhibitory concentration (IC50) in the assay with MCF7, in the assay with SW480, in the assay with SMMC-7721, in the assay on A549 and with HL-60 was over 40 µM throughout.
Take `COc1ccc2c(c1)N1C(=O)C[C@@H]3OCC=C4CN5CC[C@]26[C@@H]5C[C@@H]4[C@@H]3[C@H]16`: the IC50 with MCF7, in the assay with SW480, with SMMC-7721, in the assay on A549 and in the assay on HL-60 was over 40 µM in each case.
On to `COc1cc2c(cc1OC)[C@@]13CC[N+]4([O-])CC5=CCO[C@H]6CC(=O)N2[C@H]1[C@H]6[C@H]5C[C@@H]34` (stereo not given in full), for which the IC50 in the assay with MCF7, with SW480, with SMMC-7721, with A549 and in the assay with HL-60 was over 40 µM each time.
Turning to `C/C=C1/CN2CC[C@@]34c5ccccc5N5/C=C6/[C@H]7C[C@@H]8N(CC[C@@]89c8ccccc8N(/C=C(/[C@H]1C[C@H]23)[C@H]54)[C@@H]69)C/C7=C/C` [BISNORDIHYDROTOXIFERINE], the IC50 in the assay on MCF7, in the assay with SW480, in the assay on SMMC-7721, in the assay on A549 and in the assay with HL-60 was over 40 µM in each case.
In the case of `COc1cc2c(cc1OC)[C@@]13CCN4CC5=CCO[C@H]6CC(=O)N2[C@H]1[C@H]6[C@H]5C[C@H]43` [BRUCINE], the IC50 in the assay on MCF7, in the assay with SW480, in the assay with SMMC-7721, in the assay on A549 and with HL-60 was over 40 µM each time.
In the case of `CN1CC[C@]23C(=O)C[C@H]4C(=CCO[C@H]5CC(=O)N(c6ccccc62)[C@H]3[C@H]54)C1` [ICAJINE], the IC50 in the assay with MCF7, in the assay on SW480, in the assay on SMMC-7721, in the assay with A549 and in the assay with HL-60 was over 40 µM in each case.
For `COc1cc2c(cc1OC)[C@]13CCN4C/C(=C/CO)[C@H](C[C@H]41)C1=CCC(=O)N2[C@@H]13` [ISOBRUCINE], the half-inhibitory concentration (IC50) with MCF7, in the assay with SW480, with SMMC-7721, with A549 and in the assay with HL-60 was over 40 µM in each case.
For `O=C1CC=C2[C@H]3C[C@@H]4N(CC[C@@]45c4ccccc4N1[C@@H]25)C/C3=C/CO` [ISOSTRYCHNINE], the IC50 in the assay on MCF7, in the assay on SW480, in the assay with SMMC-7721, in the assay on A549 and with HL-60 was over 40 µM in each case.
Take `COc1cc2c(cc1OC)[C@@]13CCN(C)CC4=CCO[C@H]5CC(=O)N2[C@H]1[C@H]5[C@H]4CC3=O` [NOVACINE]: the IC50 in the assay on MCF7, in the assay on SW480, in the assay with SMMC-7721, in the assay on A549 and in the assay with HL-60 was over 40 µM each time.
As for `COc1cc2c(cc1OC)[C@@]13CCN4CC5=CCO[C@H]6CC(=O)N2[C@H]1[C@H]6[C@H]5C[C@]43O` [PSEUDOBRUCINE], the IC50 with MCF7, with SW480, in the assay on SMMC-7721, with A549 and in the assay on HL-60 was over 40 µM each time.
For the compound `O=C1C[C@@H]2OCC=C3CN4CC[C@]56c7ccccc7N1[C@H]5[C@H]2[C@H]3C[C@]46O` [PSEUDOSTRYCHNINE], the IC50 in the assay on MCF7, in the assay on SW480, in the assay with SMMC-7721, in the assay with A549 and in the assay with HL-60 was over 40 µM throughout.
On to `C[N+]12CC[C@@]34c5ccccc5N5C(=O)C[C@@H]6OCC=C(C1)[C@H](C[C@@H]32)[C@@H]6[C@H]54` (stereo not given in full) [STRYCHNINE METHIODIDE], for which the IC50 with MCF7, in the assay with SW480, in the assay on SMMC-7721, in the assay on A549 and with HL-60 was over 40 µM throughout.
With `O=C1C[C@@H]2OCC=C3CN4CC[C@]56c7ccccc7N1[C@H]5[C@H]2[C@H]3C[C@H]46` [STRYCHNINE], the IC50 with MCF7, with SW480, in the assay on SMMC-7721, in the assay on A549 and in the assay on HL-60 was over 40 µM each time.
For the compound `COc1cc2c3c4n(c2cc1OC)C(=O)C[C@@H]1OCC=C2CN(CC3)C(=O)C[C@@H]2[C@H]41` [STRYNUXLINE A], the IC50 is 12.2 µM in the assay with MCF7; 13.3 µM in the assay on SW480; 9.4 µM in the assay on SMMC-7721; 17.1 µM with A549; 7.15 µM in the assay with HL-60.
Turning to `O=C1C[C@H]2C3=CCO[C@H]4CC(=O)n5c(c(c6ccccc65)CCN1C3)[C@H]42` [STRYNUXLINE B], the IC50 stood at 11.2 µM in the assay on MCF7; 19 µM in the assay on SW480; 15.7 µM in the assay with SMMC-7721; 18.1 µM in the assay with A549; 16.5 µM in the assay on HL-60.
Consider `CN1CC[C@]23C(=O)C[C@H]4C(=CCO[C@H]5CC(=O)N(c6c(O)cccc62)[C@H]3[C@H]54)C1` [VOMICINE], for which the IC50 in the assay on MCF7, in the assay with SW480, with SMMC-7721, in the assay with A549 and with HL-60 was over 40 µM in each case.

Values taken from ChEMBL document CHEMBL2163304, “Strynuxlines A and B, alkaloids with an unprecedented carbon skeleton from Strychnos nux-vomica” (J Nat Prod, 2012).
